Assay outcomes (PubChem)
PGC1a Ac signal – raises PGC1a acetylation signal in U2OS cells | AID 651723 | activation, % at 15.6 µM | 350,000 tested, 0.21% active | U2OS PGC1a acetylation AlphaScreen, overnight;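 active = every replicate reaching activation of at least 50%, whatever the mean replicate activation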;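 also: hits raise the AlphaScreen acetylation signal above neutral controls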
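System: Flag-PGC1a/GCN5 U2OS cells | Quantity: 7000 cells/well | Times: Overnight compound treatment, 37 °C | Measured by: AlphaScreen proximity luminescence, anti-acetyl-lysine antibody | Dosing: One concentration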
Large screens that a line does not name were inactive. Not all results are given here.

COc1ccc(CCNC(=O)COC(=O)c2ccco2)cc1OC	PGC1a Ac signal 108
CCCN(C)C[C@H]1Oc2cc(C#C[C@@H](C)O)ccc2S(=O)(=O)N([C@@H](C)CO)C[C@H]1C	none
C=CCOc1ccccc1CNc1ccc2[nH]c(=O)[nH]c2c1	none
CC(C)c1nc2sc3c(NCc4ccco4)ncnc3c2c2c1COC(C)(C)C2	none
C[C@@H]1CN([C@@H](C)CO)S(=O)(=O)c2ccc(C#CC3CCCCC3)cc2O[C@H]1CN(C)Cc1cccnc1	none
Cn1cc([N+](=O)[O-])c(C(=O)Nc2nc(-c3ccc(Cl)cc3)cs2)n1	none
CCCc1nnc(NC(=O)CN2CCOCC2)s1	PGC1a Ac signal 93.0
CC(=O)C1=C(O)C(=O)N(Cc2ccco2)C1c1cccc(F)c1 (stereo not drawn)	none
C/C=C/Cn1c(SCc2ccc(Cl)cc2)nc2c1c(=O)[nH]c(=O)n2C	none
O=C(C[C@@H]1C=C[C@@H](NC(=O)Nc2ccc(C(F)(F)F)cc2)[C@H](CO)O1)NCc1ccccn1	none
O=C(C[C@H]1C[C@H]2c3cc(NC(=O)C4CCC4)ccc3O[C@H]2[C@H](CO)O1)NCc1ccc(-c2ccccc2)cc1	none
Cc1cnc(NC(=O)c2nn(C)cc2[N+](=O)[O-])s1	PGC1a Ac signal 131
CCC(=O)Nc1nnc(SCCOC)s1	none
Brc1ccc(N/N=C(/N=Nc2nn[nH]n2)c2ccccc2)cc1	none
CN1CCN(/N=C/c2ccc(OCc3ccccc3)cc2)CC1	none
C=CCNS(=O)(=O)c1cccc2cc(C(=O)O)c(O)cc12	none
CN(C)CCOc1ccc2c(c1)C(=O)C(=Cc1ncc([N+](=O)[O-])n1C)C2	none
COc1ccc(C(=O)/C(=C\c2ccco2)N2C=CC=CC2=C(C#N)C#N)cc1	none
N#C/C(=C/c1ccc(OCc2ccc(C(=O)O)cc2)c(Br)c1)c1cccc(F)c1	none
Cc1ccsc1C(=O)Nc1cc(Cl)ccc1-n1cncn1	none
Cc1cccc(-c2nsc(SCC(=O)N3CCCC3)n2)c1	none
O=C(Nc1cccc(F)c1)N1C[C@@H]2N[C@H](C1)C2c1ccc(-c2ccc(F)cc2)cc1 (stereo partly drawn)	PGC1a Ac signal 73
C[C@@H]1CN([C@@H](C)CO)C(=O)c2c(c3ccccc3n2C)-c2ccccc2CO[C@@H]1CN(C)C(=O)[C@H](C)c1ccccc1	PGC1a Ac signal 115
c1cc2c3c(cccc3c1)C(N1CCCCCC1)=N2	PGC1a Ac signal 86
COc1ccc(-c2cc(-c3ccccc3)c(C#N)c(S(C)=O)n2)cc1 (stereo not drawn)	none
O=C(/C=C/c1ccc(F)cc1)NNC(=O)CCN1CCN(Cc2ccccc2)CC1	none
Oc1ccc2ccccc2c1CN1CCCCC1	PGC1a Ac signal 104
Cc1ccc(/C=C2/CNC/C(=C/c3ccc(C)cc3)C2=O)cc1	none
CC(C)(C)NC(=O)c1ccc(Sc2ccccc2)c([N+](=O)[O-])c1	none
CS(=O)(=O)N1CCCC(C(=O)NCc2ccccn2)C1 (stereo not drawn)	none
COc1ccccc1/C=C(/C(=O)OCC(=O)NCc1ccccc1)c1ccccc1	none
CC1CC1C(=O)N(C)CC(=O)Nc1cccc(F)c1 (stereo not drawn)	PGC1a Ac signal 77.6
C=C(C(=O)c1ccccc1)C(C(=C)C(=O)c1ccccc1)c1ccc(OC)cc1	PGC1a Ac signal 160.3
COc1cccc(-n2nnnc2S(C)(=O)=O)c1	PGC1a Ac signal 200.4
C[C@H](CO)N1C[C@H](C)[C@@H](CN(C)Cc2cncnc2)Oc2cc(C#CC3CC3)ccc2S1(=O)=O	none
C[C@@H]1CN([C@@H](C)CO)C(=O)c2cc(NS(C)(=O)=O)ccc2O[C@@H](C)CCCCO[C@H]1CN(C)C(=O)Nc1ccc(F)cc1	none
O=C(c1ccccc1)c1nn(-c2ccc(Cl)cc2)c(=O)cc1C(F)(F)F	PGC1a Ac signal 179.4
O=S(=O)(Nc1cc(Sc2ncn[nH]2)c(O)c2ccccc12)c1ccccc1	none
COc1ccc(C(=O)C(CN2CCCC2)c2ccccc2)cc1 (stereo not drawn)	PGC1a Ac signal 166.8
CCC(C)(CC(=O)O)CC(=O)Nc1cc(C(F)(F)F)cc(C(F)(F)F)c1 (stereo not drawn)	none
CCC(=O)N(C)C[C@@H]1Oc2ncc(-c3ccc(C(=O)N(C)C)cc3)cc2C(=O)N([C@H](C)CO)C[C@@H]1C	none
O=C(NC(=S)N1CCN(Cc2ccccc2)CC1)c1cccnc1	none
CCN1CC=C2C(C#N)=C(N)C(C#N)(C#N)[C@H](c3cccc(OC)c3OC)[C@H]2C1	none
C=CCSc1nccc(-c2cc(Cl)sc2Cl)n1	PGC1a Ac signal 51
COc1ccc(/C=N/NC(=O)c2cccnc2)cc1CN1CCOCC1	none
CCC(C)C(NC(=O)C1CCC(C)CC1)C(=O)NCc1cccnc1 (stereo not drawn)	PGC1a Ac signal 55
COc1ccc(NC(=O)C/C(C)=N/NC(=O)C(=O)NC(C)C)c(OC)c1	none
Cc1cccc(C)c1OC1(c2ccccc2)OC(=O)c2ccccc21 (stereo not drawn)	PGC1a Ac signal 72.1
CCOC(=O)C1(CC2CCCCO2)CCN(C(=O)Nc2ccc(SC)cc2)CC1 (stereo not drawn)	none
COC(=O)C1=CN(Cc2ccc(OC)c(OC)c2)C=C(C(=O)OC)C1c1cccc(O)c1	none
Nc1c(C(=O)Nc2ccccc2)sc2ncc([N+](=O)[O-])cc12	PGC1a Ac signal 83.6
O=C(Nc1ccc(F)cc1)N1CC(=O)N2[C@@H](CO)[C@H](c3ccc(Br)cc3)[C@@H]2C1	none
COc1ccc(OCCCC(=O)OCC(=O)Nc2c(C)nn(-c3ccccc3)c2C)cc1	none
CCn1cc(C(=O)NCc2cccnc2)c2cc(OC)c(OC)cc2c1=O	none
CCC(=O)N1C[C@H](C)[C@@H](OC)CN(C)C(=O)c2cc(NC(=O)Nc3cccc(F)c3)ccc2OC[C@H]1C	none
COc1ccc(/C=N/NC(=O)c2ccn[nH]2)cc1CN1CCOCC1	none
COc1ccc(N(CC(=O)Nc2ccccc2Cl)S(=O)(=O)c2ccc(C)cc2)cc1OC	none
OCc1ccc2c(c1)c(-c1ccc3c(c1)OCCO3)c(-c1ccccc1)n2-c1ccccc1	PGC1a Ac signal 178
COc1ccc(S(=O)(=O)N(C)C[C@@H]2Oc3cc(C#CC4CC4)ccc3S(=O)(=O)N([C@H](C)CO)C[C@H]2C)cc1	PGC1a Ac signal 58.9
CN1CCN(c2ccc([N+](=O)[O-])cc2C(=O)Nc2ccccc2)CC1	none
C=CCn1c(C)nnc1SCC(=O)NC1CC1	none
CCOC(=O)c1ccc(NC(=O)c2nc(S(=O)(=O)Cc3ccccc3)ncc2Cl)cc1	PGC1a Ac signal 78
Cc1ccc(S(=O)(=O)N(C)C[C@@H]2Oc3cc(C#Cc4ccncc4)ccc3S(=O)(=O)N([C@@H](C)CO)C[C@H]2C)cc1	none
CCCCCCCCC(=O)O	none
Cc1ccccc1-c1nc(C(=O)NCC2CCCO2)cc2c1[nH]c1ccccc12 (stereo not drawn)	PGC1a Ac signal 61.5
CC(C)(C)C(=O)NC(C(N)=O)=C(Cl)Cl	PGC1a Ac signal 65
O=C(Nc1ccccc1-c1ccccc1)NC1CC2CCCC(C1)N2Cc1ccc(F)cc1 (stereo not drawn)	none
COc1ccc2c(c1)CC/C(=C/c1cc(OC)c(OC)c(OC)c1)C2=O	none
C=CCNc1nc(Cl)nc(NCc2ccco2)n1	none
CCOCCCNC(=O)C1CCN(C(=O)Nc2ccc(C)cc2)CC1	none
CC(=O)Nc1cccc(-c2ccnc3c2CC(C)(C(=O)Nc2ccc(C(C)C)cc2)O3)c1 (stereo not drawn)	PGC1a Ac signal 69.6
O=C(NCc1cccnc1)C1CC(=O)N(C2CCCCC2)C1 (stereo not drawn)	none
